Results taken from ChEMBL document CHEMBL1128288, “7-Azetidinylquinolones as antibacterial agents. 3. Synthesis, properties and structure-activity relationships of the stereoisomers containing a 7-(3-amino-2-methyl-1-azetidinyl) moiety” (J Med Chem, 1995).
≈ marks a conversion by molar mass, not a printed value.

Key:
Pseudomonas aeruginosa [1] = experiment: In vivo efficacy as ED50 against Pseudomonas aeruginosa HS-116 by oral administration in mice.; assay type: functional
Method in brief: (§1)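 Mice, 4 groups of 10, infected intraperitoneally with slightly more than the LD100 of the organism. A single oral dose was given immediately after infection, with four doses (one per group) chosen from in vitro activity. Survival was scored after one week. ED50 (total dose, mg/kg, protecting 50%) was interpolated among group survival rates.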

Escherichia coli [2] = experiment: In vivo efficacy as ED50 against Escherichia coli HM-42 by oral administration in mice.; assay type: functional; method in brief: as §1
[3] = mouse, in vivo, po, 50 mg/kg
Bacillus cereus = experiment: In vitro antibacterial activity measured as minimum inhibitory concentration was evaluated on Bacillus cereus ATCC 11778 (Bc).; assay type: functional
Method in brief: (§2)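 Serial 2-fold agar dilution in Mueller Hinton medium, run side by side with reference quinolones. Inoculum 10^5 cfu/mL; compound range 0.007–16 µg/mL.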

Bacillus subtilis = experiment: In vitro antibacterial activity measured as minimum inhibitory concentration was evaluated on Bacillus subtilis ATCC 6633(Bs).; assay type: functional; method in brief: as §2
Enterobacter cloacae = experiment: In vitro antibacterial activity measured as minimum inhibitory concentration, was evaluated on Enterobacter cloacae ATCC 23355 (Ecl).; assay type: functional
Klebsiella pneumoniae = experiment: In vitro antibacterial activity measured as minimum inhibitory concentration was evaluated on klebsiella pneumoniae ATCC 10031 (Kp).; assay type: functional
Method in brief: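 Serial 2-fold agar dilution in Mueller Hinton medium, run side by side with reference quinolones.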

Staphylococcus aureus [4] = experiment: In vivo efficacy as ED50 against Staphylococcus aureus HS-93 by oral administration in mice.; assay type: functional; method in brief: as §1
Proteus vulgaris = experiment: In vitro antibacterial activity measured as minimum inhibitory concentration was evaluated on proteus vulgaris ATCC 8427 (Pv).; assay type: functional; method in brief: as §2
Pseudomonas aeruginosa [5] = experiment: In vitro antibacterial activity measured as minimum inhibitory concentration was evaluated on Pseudomonas aeruginosa ATCC 10145 (Pa).; assay type: functional; method in brief: as §2
Staphylococcus aureus [6] = experiment: In vitro antibacterial activity measured as minimum inhibitory concentration was evaluated on Staphylococcus aureus ATCC 25178 (Sa).; assay type: functional; method in brief: as §2
[7] = system: Staphylococcus epidermidis; experiment: In vitro antibacterial activity measured as minimum inhibitory concentration was evaluated on Staphylococcus epidermidis ATCC 155-1 (Se).; assay type: functional; method in brief: as §2
Enterococcus faecalis = experiment: In vitro antibacterial activity measured as minimum inhibitory concentration was evaluated on Streptococcus faecalis ATCC 10541 (Sf).; assay type: functional; method in brief: as §2
Escherichia coli [8] = experiment: In vitro antibacterial activity measured as minimum inhibitory concentration, was evaluated on Escherichia coli ATCC 23559(Ec).; assay type: functional; method in brief: as §2
Morganella morganii = experiment: In vitro antibacterial activity measured as minimum inhibitory concentration was evaluated on morganella morganii ATCC 8019 (Mm).; assay type: functional; method in brief: as §2
[9] = Pseudomonas aeruginosa, po, read-out: ED50
[10] = Escherichia coli, po, read-out: ED50
[11] = Bacillus cereus, ATCC 11778, read-out: MIC
[12] = Bacillus subtilis, ATCC 6633, read-out: MIC
[13] = Enterobacter cloacae, ATCC 23355, read-out: MIC
[14] = Klebsiella pneumoniae, ATCC 10031, read-out: MIC
[15] = Staphylococcus aureus, po, read-out: ED50
[16] = Proteus vulgaris, ATCC 8427, read-out: MIC
[17] = Pseudomonas aeruginosa, ATCC 10145, read-out: MIC
[18] = Staphylococcus aureus, ATCC 25178, read-out: MIC
[19] = Staphylococcus epidermidis, ATCC 155-1, read-out: MIC
[20] = Enterococcus faecalis, ATCC 10541, read-out: MIC
[21] = Escherichia coli, ATCC 23559, read-out: MIC
[22] = Morganella morganii, ATCC 8019, read-out: MIC

Structure (SMILES) | AUC [3] [ng·h/mL] | MIC (Bacillus cereus; [11]) [µg/mL] | MIC (Bacillus subtilis; [12]) [µg/mL] | MIC (Enterobacter cloacae; [13]) [µg/mL] | MIC (Klebsiella pneumoniae; [14]) [µg/mL] | MIC (Proteus vulgaris; [16]) [µg/mL] | MIC (Pseudomonas aeruginosa [5]; [17]) [µg/mL] | MIC (Staphylococcus aureus [6]; [18]) [µg/mL] | MIC [7, 19] [µg/mL] | MIC (Enterococcus faecalis; [20]) [µg/mL] | MIC (Escherichia coli [8]; [21]) [µg/mL] | MIC (Morganella morganii; [22]) [µg/mL] | ED50 (Pseudomonas aeruginosa [1]; [9]) [mg/kg] | ED50 (Escherichia coli [2]; [10]) [mg/kg] | ED50 (Staphylococcus aureus [4]; [15]) [mg/kg] | also measured
O=C(O)c1cn(C2CC2)c2cc(N3CCNCC3)c(F)cc2c1=O [CIPROFLOXACIN] | 2300 | – | – | – | – | – | – | – | – | – | – | – | 70 | 3 | – | –
C[C@@H]1[C@H](N)CN1c1c(F)cc2c(=O)c(C(=O)O)cn(C3CC3)c2c1F (stereo in doubt; 23c) | – | – | – | – | – | – | – | – | – | – | – | – | – | – | – | MIC (Bacillus cereus): 0.06 µg/mL (≈ 0.172 µM); MIC (Bacillus subtilis): 0.03 µg/mL (≈ 0.0859 µM); MIC (Enterobacter cloacae): 0.03 µg/mL (≈ 0.0859 µM); MIC (Klebsiella pneumoniae): 0.03 µg/mL (≈ 0.0859 µM); ED50 (Pseudomonas aeruginosa [1]): 117 mg/kg; ED50 (Staphylococcus aureus [4]): 5.4 mg/kg; ED50 (Escherichia coli [2]): 6.1 mg/kg; MIC (Proteus vulgaris): 0.12 µg/mL (≈ 0.344 µM); MIC (Pseudomonas aeruginosa [5]): 0.5 µg/mL (≈ 1.43 µM); MIC (Staphylococcus aureus [6]): 0.06 µg/mL (≈ 0.172 µM); MIC [7]: 0.12 µg/mL (≈ 0.344 µM); MIC (Enterococcus faecalis): 0.5 µg/mL (≈ 1.43 µM); MIC (Escherichia coli [8]): 0.03 µg/mL (≈ 0.0859 µM); MIC (Morganella morganii): 0.06 µg/mL (≈ 0.172 µM)
C[C@@H]1[C@@H](N)CN1c1c(F)cc2c(=O)c(C(=O)O)cn(C3CC3)c2c1F (stereo in doubt; 22b) | 13600 | – | – | – | – | – | – | – | – | – | – | – | – | – | 12.2 | MIC (Bacillus cereus): 0.5 µg/mL (≈ 1.43 µM); MIC (Bacillus subtilis): 0.12 µg/mL (≈ 0.344 µM); MIC (Enterobacter cloacae): 0.25 µg/mL (≈ 0.716 µM); MIC (Klebsiella pneumoniae): 0.12 µg/mL (≈ 0.344 µM); ED50 (Pseudomonas aeruginosa [1]): 65 mg/kg; ED50 (Escherichia coli [2]): 10.2 mg/kg; MIC (Proteus vulgaris): 0.5 µg/mL (≈ 1.43 µM); MIC (Pseudomonas aeruginosa [5]): 4 µg/mL (≈ 11.5 µM); MIC (Staphylococcus aureus [6]): 0.25 µg/mL (≈ 0.716 µM); MIC [7]: 0.25 µg/mL (≈ 0.716 µM); MIC (Enterococcus faecalis): 2 µg/mL (≈ 5.73 µM); MIC (Escherichia coli [8]): 0.25 µg/mL (≈ 0.716 µM); MIC (Morganella morganii): 0.25 µg/mL (≈ 0.716 µM)
C[C@@H]1[C@@H](N)CN1c1cc2c(cc1F)c(=O)c(C(=O)O)cn2C1CC1 | 2200 | 1 (≈ 3.02 µM) | 0.25 (≈ 0.754 µM) | 0.25 (≈ 0.754 µM) | 0.25 (≈ 0.754 µM) | 1 (≈ 3.02 µM) | 4 (≈ 12.1 µM) | 1 (≈ 3.02 µM) | 1 (≈ 3.02 µM) | 2 (≈ 6.04 µM) | 0.25 (≈ 0.754 µM) | 0.5 (≈ 1.51 µM) | – | – | – | –
C[C@H]1[C@H](N)CN1c1c(F)cc2c(=O)c(C(=O)O)cn(C3CC3)c2c1Cl (single isomer, unassigned) | 5200 | 0.015 (≈ 0.041 µM) | 0.015 (≈ 0.041 µM) | 0.015 (≈ 0.041 µM) | 0.015 (≈ 0.041 µM) | 0.015 (≈ 0.041 µM) | – | 0.015 (≈ 0.041 µM) | 0.015 (≈ 0.041 µM) | 0.015 (≈ 0.041 µM) | 0.015 (≈ 0.041 µM) | 0.015 (≈ 0.041 µM) | 36 | 2.1 | 3.6 | –
C[C@@H]1[C@@H](N)CN1c1c(F)cc2c(=O)c(C(=O)O)cn(C3CC3)c2c1Cl | – | 0.5 (≈ 1.37 µM) | 0.12 (≈ 0.328 µM) | 0.25 (≈ 0.683 µM) | 2 (≈ 5.47 µM) | 0.25 (≈ 0.683 µM) | 4 (≈ 10.9 µM) | 0.5 (≈ 1.37 µM) | 0.5 (≈ 1.37 µM) | 0.25 (≈ 0.683 µM) | 0.25 (≈ 0.683 µM) | 0.25 (≈ 0.683 µM) | 147 | 18.4 | 19.1 | –

Further lines, with some results ahead:

AUC [3] [ng·h/mL] | MIC (Bacillus cereus; [11]) [µg/mL] | MIC (Bacillus subtilis; [12]) [µg/mL] | MIC (Enterobacter cloacae; [13]) [µg/mL] | MIC (Klebsiella pneumoniae; [14]) [µg/mL] | MIC (Proteus vulgaris; [16]) [µg/mL] | MIC (Pseudomonas aeruginosa [5]; [17]) [µg/mL] | MIC (Staphylococcus aureus [6]; [18]) [µg/mL] | MIC [7, 19] [µg/mL] | MIC (Enterococcus faecalis; [20]) [µg/mL] | MIC (Escherichia coli [8]; [21]) [µg/mL] | MIC (Morganella morganii; [22]) [µg/mL] | Structure (SMILES) | ED50 (Pseudomonas aeruginosa [1]; [9]) [mg/kg] | ED50 (Escherichia coli [2]; [10]) [mg/kg] | ED50 (Staphylococcus aureus [4]; [15]) [mg/kg] | also measured
35900 | 0.5 (≈ 1.24 µM) | 0.25 (≈ 0.62 µM) | 1 (≈ 2.48 µM) | 0.25 (≈ 0.62 µM) | 2 (≈ 4.96 µM) | 8 (≈ 19.8 µM) | 0.25 (≈ 0.62 µM) | 0.25 (≈ 0.62 µM) | 4 (≈ 9.92 µM) | 0.5 (≈ 1.24 µM) | 1 (≈ 2.48 µM) | C[C@@H]1[C@@H](N)CN1c1cc2c(cc1F)c(=O)c(C(=O)O)cn2-c1ccc(F)cc1F | 90 | 10 | 16.1 | –
28300 | 0.5 (≈ 1.24 µM) | 0.25 (≈ 0.618 µM) | 1 (≈ 2.47 µM) | 0.25 (≈ 0.618 µM) | 2 (≈ 4.95 µM) | 8 (≈ 19.8 µM) | 0.5 (≈ 1.24 µM) | 0.5 (≈ 1.24 µM) | 4 (≈ 9.89 µM) | 0.5 (≈ 1.24 µM) | 1 (≈ 2.47 µM) | C[C@@H]1[C@@H](N)CN1c1nc2c(cc1F)c(=O)c(C(=O)O)cn2-c1ccc(F)cc1F | 400 | 10.3 | 8.6 | –
– | 0.12 (≈ 0.285 µM) | 0.06 (≈ 0.142 µM) | 0.06 (≈ 0.142 µM) | 0.06 (≈ 0.142 µM) | 0.5 (≈ 1.19 µM) | 0.5 (≈ 1.19 µM) | 0.12 (≈ 0.285 µM) | 0.12 (≈ 0.285 µM) | 1 (≈ 2.37 µM) | 0.06 (≈ 0.142 µM) | 0.25 (≈ 0.593 µM) | C[C@@H]1[C@@H](N)CN1c1c(F)cc2c(=O)c(C(=O)O)cn(-c3ccc(F)cc3F)c2c1F | 98 | 3 | 11.2 | –
